Laboratory results: PubChem BioAssay AID2237 (Johns Hopkins Ion Channel Center, 2010)
The whole screen tested about 310,000 compounds, of which about 1,500 (0.48%) were called active.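 Rule for the calls: active = B-score above 5 SD of library B-scores, and initial fluorescence ratio not above library mean plus 5 SD; inactive = the rest.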 For the sample, actives were picked, then their nearest neighbours and some compounds at random.

target: Short transient receptor potential channel 4 (Mus musculus) (UniProt Q9QUQ5); assay: activators of mouse TRPC4 channel, primary screen, Fluo4 calcium, HEK293 TRPC4beta/mu-opioid cells (AID 2237); conditions: Fluo4 calcium fluorescence, at 10 µM; stronger effect = higher value;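 for B-score: positive B-score marks a calcium rise read as TRPC4 activation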
Sequence (Q9QUQ5 whole entry, looked up): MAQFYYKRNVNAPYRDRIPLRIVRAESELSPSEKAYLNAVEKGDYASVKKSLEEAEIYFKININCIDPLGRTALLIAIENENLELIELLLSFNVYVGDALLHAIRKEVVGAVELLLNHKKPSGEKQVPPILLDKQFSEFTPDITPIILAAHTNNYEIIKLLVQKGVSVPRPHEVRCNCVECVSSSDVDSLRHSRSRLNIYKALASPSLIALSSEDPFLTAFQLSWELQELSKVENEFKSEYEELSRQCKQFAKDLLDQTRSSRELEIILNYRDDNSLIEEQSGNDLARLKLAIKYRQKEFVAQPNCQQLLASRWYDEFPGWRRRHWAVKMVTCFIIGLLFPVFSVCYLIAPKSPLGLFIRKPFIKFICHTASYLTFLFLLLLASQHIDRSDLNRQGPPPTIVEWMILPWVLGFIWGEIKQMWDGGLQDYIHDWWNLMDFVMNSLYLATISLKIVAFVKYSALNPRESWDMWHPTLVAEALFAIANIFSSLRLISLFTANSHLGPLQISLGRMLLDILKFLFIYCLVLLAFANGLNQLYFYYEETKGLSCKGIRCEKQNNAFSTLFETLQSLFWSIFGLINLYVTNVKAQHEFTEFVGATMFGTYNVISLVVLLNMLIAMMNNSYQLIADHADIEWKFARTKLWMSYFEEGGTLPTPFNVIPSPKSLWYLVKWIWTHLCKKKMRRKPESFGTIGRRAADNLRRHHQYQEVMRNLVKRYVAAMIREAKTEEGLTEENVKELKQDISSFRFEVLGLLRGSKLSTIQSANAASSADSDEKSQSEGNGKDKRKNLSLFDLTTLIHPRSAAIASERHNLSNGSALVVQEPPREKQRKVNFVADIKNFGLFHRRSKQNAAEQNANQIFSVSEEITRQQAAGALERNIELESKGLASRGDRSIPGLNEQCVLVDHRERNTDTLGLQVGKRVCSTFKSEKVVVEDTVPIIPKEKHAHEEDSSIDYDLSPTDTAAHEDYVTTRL
Procedure, shortened: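 system = HEK293 cells stably co-expressing mouse TRPC4beta and mu-opioid receptor | schedule = Fluo4 dye loading 45 min at room temperature, 110 s recording | measure = B-scored integrated calcium fluorescence ratio | signal = Fluo4 calcium-sensitive dye fluorescence, kinetic, 1 Hz baseline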

B-score, inactive:
S=c1nc(C23CC4CC(CC(C4)C2)C3)nc2sccn12, C[C@]1(C(=O)NCCc2c[nH]c3ccccc23)C=C[C@@H](Cc2ccccc2)N1C(=O)c1ccccc1, NS(=O)(=O)c1ccc(CCNc2nc(C(F)(F)F)nc3ccccc23)cc1, COC(=O)C1CCCCN1C(=O)c1ccc(OC2CCN(C(C)=O)CC2)c(OC)c1 (stereo unspecified), O=C(NCCc1ccccn1)c1cccnc1Oc1ccc(Cl)cc1, O=C(CNS(=O)(=O)c1ccc(Br)s1)N1CCN(C(=O)c2ccco2)CC1, COc1ccc(N2CCN(C(=O)c3cccs3)CC2)cc1, CC(NC(=S)Nc1ccccc1)C(c1cccs1)N1CCOCC1 (stereo unspecified), CCOc1ccccc1C1CC(c2ccccc2)Nc2nc(N)nn21 (stereo unspecified), CC1CN(CCCOc2ccccc2-c2ccccc2)CC(C)O1 (stereo unspecified), CSCc1nnc(NC(=O)c2ccc(S(=O)(=O)N3CCCCC3C)cc2)o1 (stereo unspecified), CCCC(C(=O)NC1CCCC1)N(C(=O)Cn1nnc(-c2ccc(C)o2)n1)c1cccc(O)c1 (stereo unspecified), COC(=O)CC1=NN(c2nc(C)cc(C)n2)C(=O)C1, CCOc1ccc(N(CC(=O)NCCc2ccc(OC)cc2)S(C)(=O)=O)cc1, O=C(NC1CCN(S(=O)(=O)c2ccc(F)cc2)CC1)c1ccccc1, O=C1CCCc2c1nc(-c1cccc(Cl)c1)n2O, CN(C)CCN(C(=O)CN1C(=O)c2ccccc2C1=O)c1nc2cc3c(cc2s1)OCCO3, CN(CCO)S(=O)(=O)c1ccc2c(c1)C(=O)c1cc(S(=O)(=O)N(C)CCO)ccc1-2, CCOC(=O)C1CCCCN1Cc1ccc(OC)c(OC)c1OC (stereo unspecified), Cc1onc(-c2c(Cl)cccc2Cl)c1C(=O)NNC(=O)c1c(-c2c(Cl)cccc2Cl)noc1C, O=C(NCCN1C(=O)S/C(=C\c2cccnc2)C1=O)c1ccc(S(=O)(=O)N2CCCC2)cc1, COc1cccc(NC(=O)CN2CCN(CC(=O)Nc3ccccc3Cl)CC2)c1, COc1ccccc1/C=N/N1CCN(Cc2ccccc2Cl)CC1, CCOC(=O)c1cc(C)nc(S(C)(=O)=O)c1C#N, NC(=O)c1cc2ccccc2o/c1=N/NC(=O)c1cccc(F)c1

B-score, active:
COc1ccc(C[C@H]2CN3C(=NC[C@H]3C)N2CCNC(=O)CCC2CCCCC2)cc1 78, CCCc1nc2c(C)cc(-c3nc4ccccc4n3C)cc2n1Cc1ccc(-c2ccccc2C(=O)O)cc1 95, O=C(NCc1ccccc1)C1=C[C@@H](C2CCCCC2)C[C@@H](OCc2ccc(CO)cc2)O1 151, COC(=O)C(CC(=O)Nc1cc(C)ccc1C)Nc1ccccc1OC (stereo unspecified) 69, CC1CCCCN1S(=O)(=O)c1ccc(C(=O)Nc2nnc(-c3cccs3)o2)cc1 (stereo unspecified) 74, O=C(c1c(F)cccc1F)N1CCN(c2ncc(Br)cn2)CC1 204
